# Measured values published in PMC2951323 (Nature, 2009).
# Bridge positions count the residues as written; N and C are the ends. Square brackets hold non-standard residues; d marks the D form. Ends that are not written are not given here. Peptide text beside a SMILES is read from it. * marks the point of attachment. FITC = O=C1OC2(c3ccc(O)cc3Oc3cc(O)ccc32)c2ccc(NC(=S)*)cc21; S5 = C=CCCC[C@](C)(N)C(=O)O; βAla = NCCC(=O)O
# B1: dnMAML1 (dominant-negative fragment of MAML1, amino acids 13–74) (domain or fragment, human, UniProt Q92585 13-74, looked up)
# chain: LPRHSAVMERLRRRIELCRRHHSTCEARYEAVSPERLELERQHTFALHQRCIQAKAKRAGKH
# Tests used:
# [1] = biological target: RAMANK–CSL complex (Homo sapiens, UniProt P46531+Q06330); test: Fluorescence polarization binding of FITC–SAHM peptides to RAMANK–CSL
# Procedure, shortened: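 FITC-labelled stapled test peptides titrated against recombinant human RAMANK (NOTCH1 aa 1761–2127) pre-complexed with human CSL (aa 9–435). Both proteins were expressed and purified as previously reported. Buffer was 20 mM Tris pH 8.4, 150 mM NaCl, 1 mM EDTA and 1 mM DTT. Polarization was read at λex 485 nm and λem 525 nm. Data are mean ± s.d., n = 3.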
# [2] = assay type: cell-based
# [3] = system: constitutively activated NOTCH1; test: NOTCH1-dependent dual-luciferase reporter-gene assay; assay type: cell-based; details: signal normalized to Renilla luciferase control
# [4] = biological target: pre-formed RAMANK–CSL complex (human, UniProt P46531 1761-2127; Q06330 23-449); test: fluorescence polarisation
# pre-formed RAMANK–CSL complex, sequence (P46531 1761-2127, chain 1 of 2): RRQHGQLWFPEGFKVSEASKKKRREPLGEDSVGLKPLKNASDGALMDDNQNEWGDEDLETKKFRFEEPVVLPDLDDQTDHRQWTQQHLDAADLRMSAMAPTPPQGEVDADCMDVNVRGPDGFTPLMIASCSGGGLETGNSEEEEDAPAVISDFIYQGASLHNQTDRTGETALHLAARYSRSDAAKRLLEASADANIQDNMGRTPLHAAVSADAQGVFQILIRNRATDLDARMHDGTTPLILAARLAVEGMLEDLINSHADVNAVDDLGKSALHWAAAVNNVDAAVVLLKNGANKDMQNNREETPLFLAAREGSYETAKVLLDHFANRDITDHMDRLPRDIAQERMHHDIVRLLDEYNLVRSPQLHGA
# pre-formed RAMANK–CSL complex, sequence (Q06330 23-449, chain 2 of 2): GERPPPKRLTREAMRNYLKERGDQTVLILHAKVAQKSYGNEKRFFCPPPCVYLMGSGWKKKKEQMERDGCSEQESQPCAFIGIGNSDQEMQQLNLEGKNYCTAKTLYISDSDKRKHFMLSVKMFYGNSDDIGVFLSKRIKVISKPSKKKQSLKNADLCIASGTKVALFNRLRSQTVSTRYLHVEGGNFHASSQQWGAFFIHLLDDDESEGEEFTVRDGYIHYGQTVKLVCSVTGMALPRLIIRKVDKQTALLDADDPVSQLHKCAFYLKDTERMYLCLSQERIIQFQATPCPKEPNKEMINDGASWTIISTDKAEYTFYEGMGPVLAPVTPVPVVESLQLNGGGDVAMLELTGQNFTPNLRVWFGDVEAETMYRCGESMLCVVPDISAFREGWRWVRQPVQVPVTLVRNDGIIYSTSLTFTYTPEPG
molecule,measurement,setting,value
CC[C@H](C)[C@H](NC(=O)[C@H](CCCNC(=N)N)NC(=O)[C@H](CCCNC(=N)N)NC(=O)[C@H](CCCNC(=N)N)NC(=O)[C@H](CC(C)C)NC(=O)[C@H](CCCNC(=N)N)NC(=O)[C@H](CCC(=O)O)NC(=O)CCNC(=S)Nc1ccc2c(c1)C(=O)OC21c2ccc(O)cc2Oc2cc(O)ccc21)C(=O)N[C@@]1(C)CCCC=CCCC[C@@](C)(C(=O)N[C@@H](Cc2c[nH]cn2)C(=O)N[C@@H](Cc2c[nH]cn2)C(=O)N[C@@H](CO)C(=O)N[C@H](C(N)=O)[C@@H](C)O)NC(=O)[C@H](CCCNC(=N)N)NC(=O)[C@H](CS)NC(=O)[C@H](CC(C)C)NC1=O [FITC–SAHM1] ({FITC-βAla}-ERLRRRI[S5]LCR[S5]HHST-NH2; staple 8-12; N-terminus assumed),Kd,[1],120 ± 20 nM
same,intracellular distribution,[2]; FITC-labelled peptide,distributed throughout the cytoplasm and nucleus
same,uptake at 4 °C relative to 37 °C,"[2]; FITC-labelled peptide, 4 °C vs 37 °C",diminished
same,cellular uptake (cell penetration),"[2]; FITC-labelled peptides, quantitative epifluorescence microscopy",robust and roughly equivalent cellular uptake
"FITC–MAML1(21–36): FITC-labelled unmodified MAML1(21–36) peptide ({FITC}-ERLRRRIELCRRHHST; UniProt Q92585 21-36, looked up, fragment)",binding affinity for RAMANK–CSL compared with FITC–SAHM1 (in words),"[1]; fluorescence polarization, same buffer",markedly diminished affinity
C[C@H](NC(=O)Cc1cc(F)cc(F)c1)C(=O)N[C@H](C(=O)OC(C)(C)C)c1ccccc1 [DAPT],repression of luciferase activity,[3],near complete repression
B1,IC50,[4],3900 nM
